# Results reported in article PMC7088158 (International Journal of Peptide Research and Therapeutics, 2006).
# Experiments:
# [1] = Aqueous solubility of the substrates; format: physicochemical; conditions: standard form (CFO-1 N-terminus, Lys(BHQ-2)-amide C-terminus)
# [2] = tested on: primary hippocampal neurons; assay: Live cell imaging of probe entry and fluorescence in primary hippocampal neurons; format: cell-based, rat; conditions: cA 1 μM preloaded 30 min in Ca2+-free buffer, ionomycin 5 μM then CaCl2 0.2 mM
# Summary of the method: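 Hippocampal neurons from E18 rat hippocampi, papain-dissociated (2 mg/mL, 30 min, 37 °C), plated at 1 × 10^5 cells/well on poly-D-lysine cover glasses and used at 9–12 DIV. Medium was Neurobasal/B27 with 1% FBS and glutamate, half-replaced on days 4 and 7. Confocal imaging at 37 °C, 20× air objective, 543 nm excitation, 560–615 nm emission, frames every 1–2 min.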
# [3] = target: T1, Human erythrocyte calpain I (Homo sapiens, UniProt P07384); format: biochemical; conditions: pH 7.5
# T1 sequence (P07384 1-714): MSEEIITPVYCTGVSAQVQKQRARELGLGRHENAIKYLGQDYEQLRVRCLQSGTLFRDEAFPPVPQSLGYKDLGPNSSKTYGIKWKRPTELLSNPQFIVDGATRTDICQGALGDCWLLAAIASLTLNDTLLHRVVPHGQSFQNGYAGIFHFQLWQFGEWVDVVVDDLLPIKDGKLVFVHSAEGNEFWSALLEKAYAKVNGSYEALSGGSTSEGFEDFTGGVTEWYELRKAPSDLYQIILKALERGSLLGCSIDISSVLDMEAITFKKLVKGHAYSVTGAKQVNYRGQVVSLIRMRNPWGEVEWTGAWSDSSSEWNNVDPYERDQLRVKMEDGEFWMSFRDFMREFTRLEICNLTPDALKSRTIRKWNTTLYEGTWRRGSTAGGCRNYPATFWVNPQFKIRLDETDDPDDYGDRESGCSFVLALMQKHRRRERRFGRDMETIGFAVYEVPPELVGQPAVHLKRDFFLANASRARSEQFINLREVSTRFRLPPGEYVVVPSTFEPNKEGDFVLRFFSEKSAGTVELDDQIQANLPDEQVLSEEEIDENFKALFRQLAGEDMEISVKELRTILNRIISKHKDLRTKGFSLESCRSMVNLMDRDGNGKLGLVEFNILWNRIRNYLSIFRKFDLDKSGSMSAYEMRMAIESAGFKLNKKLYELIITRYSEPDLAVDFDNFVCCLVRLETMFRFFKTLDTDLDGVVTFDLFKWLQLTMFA
# T1 sequence (P04632 1-268 partner): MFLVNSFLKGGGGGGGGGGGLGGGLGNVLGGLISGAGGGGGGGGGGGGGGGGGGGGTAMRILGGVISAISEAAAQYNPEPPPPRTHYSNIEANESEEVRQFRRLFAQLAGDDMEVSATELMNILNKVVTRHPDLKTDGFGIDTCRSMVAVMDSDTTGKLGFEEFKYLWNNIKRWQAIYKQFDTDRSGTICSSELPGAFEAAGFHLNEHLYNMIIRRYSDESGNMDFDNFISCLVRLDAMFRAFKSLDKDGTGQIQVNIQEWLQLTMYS
# trypsin = conditions: pH 7.5
# α-chymotrypsin = α-chymotrypsin (Bos taurus, UniProt P00766, DEL14-15/DEL147-148); conditions: pH 7.5
# primary cortical neurons = assay: Live cell imaging of probe entry and fluorescence in primary cortical neurons; format: cell-based, rat; conditions: washed
# Summary of the method: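 Cortical neurons from E18 rat cortices, papain-dissociated (2 mg/mL, 30 min, 37 °C), plated at 1 × 10^5 cells/well on poly-D-lysine-coated chambered cover glasses in Neurobasal/B27 medium and used at 5 DIV. Confocal live imaging used a 20× air objective at 37 °C, with 543 nm excitation and emission collected at 560–615 nm. Frames were taken every 1–2 min.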
Substance,"Effectiveness as calpain substrate, in words [3]","Stability to chymotrypsin, in words (α-chymotrypsin)",other results
EVYGM*M* [cG],–,–,"Solubility, in words [1]: very poorly soluble"
GSGTSS [cA],proceeded only partially,–,Intracellular fluorescence on activation of calpain pathways by ionomycin [2]: fluorescence was observed
PLFAER [cW],far superior calpain substrate compared to cA,–,"Stability to trypsin, in words (trypsin): poor stability"
PLGAERP [cXa],rather similar as a calpain substrate to its parent,affected remarkably little,–
PLLAERP [cXb],at least as an effective calpain substrate as its parent,considerably improved chymotryptic stability,–
PLLAERP [cXe],improved calpain substrate,very much more stable to chymotrypsin,"Intracellular fluorescence following ionomycin (primary cortical neurons; cXe 2 μM 40 min, ionomycin 5 μM): increased intracellular fluorescence; Entry into cells without transporter sequence (primary cortical neurons; cXe 2 μM preloaded 40 min, confocal imaging 37 °C): proved to enter cells without a transporter sequence"
PLLAERP [cXf],–,little improvement,–
PLLAERP [cXg],–,significantly improved,–
PLVAERP [cXc],dramatically reduced the effectiveness of calpain processing,–,–
VVQAGI [cM],–,–,"Solubility, in words [1]: very poorly soluble"
VVTAEA [cJ],–,–,"Solubility, in words [1]: very poorly soluble"
